In assay [1] the target is T1, Opioid receptors; mu & delta (Rattus norvegicus) (UniProt P33533+P33535). Description: Selectivity ratio of Ki for mu opioid receptor to Ki for delta opioid receptor. It counts as protein assay.
The target in assay [2] is Delta-type opioid receptor (Rattus norvegicus, UniProt P33533). Description: Displacement of [3H]deltorphin 2 from delta opioid receptor in Sprague-Dawley rat brain P2 synaptosomal membrane. An outline of the steps: (§1)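 Competition binding at equilibrium, 2.5 h at 23 °C, on rat brain P2 synaptosomes preincubated to remove endogenous opioids, stored at -80 °C in buffered 20% glycerol. Five to eight peptide doses, duplicate assays, 3-5 independent preparations. Filtration on polyethylenimine-soaked (0.1%) glass fibre filters, three washes in ice-cold buffered BSA; Ki by Cheng-Prusoff, mean ± SE.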
In general terms: Displacement assays read how much labelled ligand stays bound in the presence of the test substance.

The target in assay [3] is Mu-type opioid receptor (Cavia porcellus, UniProt P97266). Description: Agonist activity at mu opioid receptor in Hartley guinea pig ileum assessed as inhibition of electrically-stimulated contraction. The class given is functional, tissue-based. An outline of the steps: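 Myenteric plexus-longitudinal muscle strips (2-3 cm) from small intestine of male Hartley guinea pigs in organ bath, physiological buffer pH 7.5. Inhibition of electrically evoked contraction; IC50 (nM) from dose-response curves, mean ± SE of five or six separate tissue assays; endomorphin-2 as internal standard.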

The target of assay [4] is Delta-type opioid receptor (Mus musculus, UniProt P32300). The assay can be described thus: Antagonist activity at delta opioid receptor in mouse vas deferens assessed as inhibition of electrically-stimulated contraction. It counts as functional, tissue-based. To be noted: read-out: pA2 (converted). An outline of the steps:
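Single mouse vas deferens in organ bath, balanced salt physiological buffer pH 7.5, electrically stimulated. Antagonism measured against δ-agonist deltorphin II; pA2 derived by Schild plot (method of Kosterlitz and Watt).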

Assay [5] concerns the target Mu-type opioid receptor (Rattus norvegicus, UniProt P33535). Description: Displacement of [3H]DAMGO 2 from mu opioid receptor in Sprague-Dawley rat brain P2 synaptosomal membrane. An outline of the steps: as §1
The target of assay [6] is T1, Opioid receptors; mu & delta (Rattus norvegicus). The assay can be described thus: Selectivity ratio of Ki for rat delta opioid receptor to Ki for rat mu opioid receptor. The class given is protein assay.

Each structure is given as a SMILES string. Starred links: 1 amine or outer side, 2 acyl side, 3 side chain; linkers in the order of their positions; H or OH if unused. Non-standard residues stand in square brackets, D forms with d. Residues, ends and D or L forms follow the SMILES beside them. *: point of attachment. Dmt = Cc1cc(O)cc(C)c1C[C@H](N)C(=O)O; εLys = N[C@@H](CCCCN[*:1])C(=O)[*:2]; Tic = O=C(O)[C@@H]1Cc2ccccc2CN1; NHBn = c1ccc(CN*)cc1; NHPh = c1ccc(N*)cc1

Mu-type opioid receptor (Rattus norvegicus, UniProt P33535), sequence (P33535 whole entry): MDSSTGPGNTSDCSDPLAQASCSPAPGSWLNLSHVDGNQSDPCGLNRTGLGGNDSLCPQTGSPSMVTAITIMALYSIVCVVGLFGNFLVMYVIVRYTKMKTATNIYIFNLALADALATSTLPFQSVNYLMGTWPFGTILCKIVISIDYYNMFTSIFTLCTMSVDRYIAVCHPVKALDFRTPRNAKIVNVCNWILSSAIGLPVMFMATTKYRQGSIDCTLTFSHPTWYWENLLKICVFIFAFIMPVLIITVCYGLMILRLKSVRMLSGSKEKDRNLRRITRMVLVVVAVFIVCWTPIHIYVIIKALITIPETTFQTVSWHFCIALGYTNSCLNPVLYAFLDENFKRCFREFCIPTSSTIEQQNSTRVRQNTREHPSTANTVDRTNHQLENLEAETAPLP
Delta-type opioid receptor (Rattus norvegicus, UniProt P33533), sequence (P33533 whole entry): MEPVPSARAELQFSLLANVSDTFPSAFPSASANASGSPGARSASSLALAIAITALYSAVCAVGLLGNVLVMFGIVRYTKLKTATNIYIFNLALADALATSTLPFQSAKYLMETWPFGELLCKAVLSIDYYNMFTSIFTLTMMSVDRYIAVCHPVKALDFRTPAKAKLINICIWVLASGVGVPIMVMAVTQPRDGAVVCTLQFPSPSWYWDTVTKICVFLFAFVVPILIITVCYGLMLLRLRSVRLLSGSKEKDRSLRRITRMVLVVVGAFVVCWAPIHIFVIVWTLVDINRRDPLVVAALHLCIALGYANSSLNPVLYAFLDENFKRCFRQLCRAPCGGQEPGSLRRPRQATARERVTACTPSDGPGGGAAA
T1 sequence (P33533 whole entry, looked up): as the sequence (P33533 whole entry) above
T1 sequence (P33535 whole entry, looked up): as the sequence (P33535 whole entry) above
Mu-type opioid receptor (Cavia porcellus, UniProt P97266), sequence (P97266 whole entry): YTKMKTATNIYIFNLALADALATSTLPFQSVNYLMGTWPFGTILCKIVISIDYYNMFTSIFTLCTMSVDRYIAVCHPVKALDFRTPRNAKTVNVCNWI
Delta-type opioid receptor (Mus musculus, UniProt P32300), sequence (P32300 whole entry): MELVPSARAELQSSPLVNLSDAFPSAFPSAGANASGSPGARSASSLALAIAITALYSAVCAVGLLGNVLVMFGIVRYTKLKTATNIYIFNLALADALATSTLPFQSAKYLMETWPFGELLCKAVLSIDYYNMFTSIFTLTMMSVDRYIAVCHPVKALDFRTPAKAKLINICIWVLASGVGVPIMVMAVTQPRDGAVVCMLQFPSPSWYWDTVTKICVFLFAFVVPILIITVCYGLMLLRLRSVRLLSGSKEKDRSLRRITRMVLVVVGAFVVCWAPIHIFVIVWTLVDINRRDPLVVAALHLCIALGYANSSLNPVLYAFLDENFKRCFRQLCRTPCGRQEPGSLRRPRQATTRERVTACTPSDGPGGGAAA

By Ki is commonly meant the dissociation constant of the complex between target and ligand, obtained from inhibition or displacement. The low end stands for tighter binding, the high end for weaker binding. Usually IC50 stands for the concentration that inhibits the measured activity by half. For `CC(=O)N[C@@H](CCCCNC(=O)[C@@H]1Cc2ccccc2CN1C(=O)[C@@H](N)Cc1c(C)cc(O)cc1C)C(=O)NCc1ccccc1`, the Ratio Ki in assay [1] came to 16.3. Also, the figures for the Ki (in assay [2]; on Mu-type opioid receptor [5]) were 0.21 nM and 3.43 nM, respectively. Besides, the half-maximal inhibitory concentration (IC50) on Mu-type opioid receptor [3] worked out at 1990 nM. Further, in assay [4], the Kb is 8.51 nM.

`Cc1cc(O)cc(C)c1C[C@H](N)C(=O)N1Cc2ccccc2C[C@H]1C(=O)NCCCC[C@H](N)C(=O)Nc1ccccc1` (H-[Dmt]-[Tic]-[εLys]-NHPh): the Ratio Ki in assay [6] turned out to be 2.3. The Ki in assay [2] came out at 2.02 nM; on Mu-type opioid receptor [5], 0.89 nM. In addition, the IC50 on Mu-type opioid receptor [3] was found to be 515 nM. Also, in assay [4], the Kb is 12 nM.

For the molecule `Cc1cc(O)cc(C)c1C[C@H](N)C(=O)N1Cc2ccccc2C[C@H]1C(=O)NCCCC[C@H](NC(=O)OCc1ccccc1)C(=O)NCc1ccccc1`, the Ratio Ki in assay [1] is 5.9. In addition, the Ki is 0.53 nM in assay [2] and 3.15 nM at Mu-type opioid receptor [5]. The IC50 on Mu-type opioid receptor [3] is 1450 nM. The Kb in assay [4] was 5.37 nM.

As to `Cc1cc(O)cc(C)c1C[C@H](N)C(=O)N1Cc2ccccc2C[C@H]1C(=O)NCCCC[C@H](NC(=O)OCc1ccccc1)c1nc2ccccc2[nH]1`, the Ratio Ki in assay [1] came to 3.2. For the same molecule, the Ki in assay [2] turned out to be 0.86 nM; on Mu-type opioid receptor [5], 2.78 nM. Besides, the IC50 at Mu-type opioid receptor [3] worked out at 618 nM. In assay [4], the Kb is 15.1 nM.

On to `Cc1cc(O)cc(C)c1C[C@H](N)C(=O)N1Cc2ccccc2C[C@H]1C(=O)NCCCC[C@H](N)c1nc2ccccc2[nH]1`, for which, in assay [6], the Ratio Ki worked out at 2.6. In addition, the inhibition constant Ki in assay [2] was found to be 2.64 nM; at Mu-type opioid receptor [5], 1.02 nM. In addition, at Mu-type opioid receptor [3], the IC50 came out at 434 nM. Moreover, the Kb in assay [4] is 8.13 nM.

Turning to `CC(=O)N[C@@H](CCCCNC(=O)[C@@H]1Cc2ccccc2CN1C(=O)[C@@H](N)Cc1c(C)cc(O)cc1C)C(=O)Nc1ccccc1`, the Ratio Ki in assay [1] amounted to 11.7. The Ki in assay [2] turned out to be 0.22 nM; at Mu-type opioid receptor [5], 2.57 nM. Moreover, the 50% inhibitory concentration (IC50) on Mu-type opioid receptor [3] was found to be 486 nM. In assay [4], the Kb is 6.61 nM.

On to `Cc1cc(O)cc(C)c1C[C@H](N)C(=O)N1Cc2ccccc2C[C@H]1C(=O)NCCCC[C@H](NC(=O)OCc1ccccc1)C(=O)Nc1ccccc1`, for which the Ratio Ki in assay [1] stood at 5.7. For the same molecule, the inhibition constant Ki in assay [2] worked out at 0.47 nM; at Mu-type opioid receptor [5] it was 2.67 nM. Further, the IC50 on Mu-type opioid receptor [3] amounted to 711 nM. Moreover, the Kb in assay [4] was 5.89 nM.

Consider `CC(=O)N[C@@H](CCCCNC(=O)[C@@H]1Cc2ccccc2CN1C(=O)[C@@H](N)Cc1c(C)cc(O)cc1C)c1nc2ccccc2[nH]1`, for which the Ratio Ki in assay [1] stood at 4.7. For the same molecule, the Ki in assay [2] was 0.21 nM; on Mu-type opioid receptor [5] it was 0.99 nM. Also, the half-maximal inhibitory concentration (IC50) at Mu-type opioid receptor [3] was determined as 610 nM. Further, in assay [4], the Kb is 7.59 nM.

On to `Cc1cc(O)cc(C)c1C[C@H](N)C(=O)N1Cc2ccccc2C[C@H]1C(=O)NCCCC[C@H](N)C(=O)NCc1ccccc1` (H-[Dmt]-[Tic]-[εLys]-NHBn), for which the Ratio Ki in assay [6] came to 1.7. For the same molecule, the values for the Ki (in assay [2]; on Mu-type opioid receptor [5]) were 1 nM and 0.6 nM, respectively. In addition, the IC50 at Mu-type opioid receptor [3] was found to be 553 nM. Also, the Kb in assay [4] was 15.5 nM.
